The values that follow come from ChEMBL document CHEMBL4330158, “Prenylated Flavonoids from the Roots and Rhizomes of Sophora tonkinensis and Their Effects on the Expression of Inflammatory Mediators and Proprotein Convertase Subtilisin/Kexin Type 9” (J Nat Prod, 2019).

The subject of data set [1] is HepG2 (Homo sapiens). The experiment in a line: Inhibition of PCSK9 mRNA level in human HepG2 cells at 20 uM by qRT-PCR assay relative to control. (Quantitative PCR measures a nucleic acid by following its amplification.)
In data set [2] the test system is RAW264.7. Briefly: Cytotoxicity against mouse RAW264.7 cells assessed as reduction in cell viability at 20 uM by MTT assay. In kind it is cell-based. Particulars: raw264.7, 20 µM. The gist of the method:
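Viability was read by MTT assay in triplicate, with cells cultured at 37 °C in humidified 5% CO2.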
On the technique in general: Formazan colour is commonly taken as a measure of viable cells.

Data set [3] has as its system HepG2 (Homo sapiens). The experiment in a line: Inhibition of PCSK9 protein synthesis in human HepG2 cells by immunoblot analysis.
Data set [4] deals with RAW264.7. The experiment in a line: Anti-inflammatory activity in mouse RAW264.7 cells assessed as inhibition of LPS-induced IL-1beta mRNA level at 2 to 50 uM after 6 hrs by qRT-PCR assay. The format is functional, cell-based. The gist of the method:
(§1)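 RAW264.7 macrophages were grown in RPMI 1640 with 10% FBS at 37 °C and 5% CO2, then stimulated with LPS for 6 h. Total RNA was extracted with Trizol, and 1 μg was reverse-transcribed with oligo-dT at 42 °C for 1 h. SYBR Green qPCR ran 40 cycles of 95 °C 10 s and 55 °C 30 s. Levels were normalized to GAPDH by 2−ΔΔCT and given as mean ± SEM.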

Data set [5] deals with RAW264.7. Briefly: Anti-inflammatory activity in mouse RAW264.7 cells assessed as inhibition of LPS-induced TNF mRNA level at 2 to 50 uM after 6 hrs by qRT-PCR assay. The format is functional, cell-based. The gist of the method:
as §1

For data set [6], the system named is RAW264.7. Briefly: Anti-inflammatory activity in mouse RAW264.7 cells assessed as inhibition of LPS-induced CSF2 mRNA level at 2 to 50 uM after 6 hrs by qRT-PCR assay. In kind it is functional, cell-based. The gist of the method: as §1
Data set [7] deals with RAW264.7. Briefly: Anti-inflammatory activity in mouse RAW264.7 cells assessed as inhibition of LPS-induced NO production by Griess assay. In kind it is functional, cell-based. The gist of the method: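 Murine RAW264.7 macrophages were kept in RPMI 1640 with 10% FBS and penicillin/streptomycin at 37 °C and 5% CO2. NO production was taken as the nitrite concentration in the culture medium, measured by the Griess reaction.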
In general terms: The Griess reaction detects nitrite, a stable product of nitric oxide.

For data set [8], the system named is HepG2 (Homo sapiens). The experiment in a line: Induction of ACC phosphorylation in human HepG2 cells at 4 to 20 uM by Western blot analysis.
Data set [9] has as its system RAW264.7. The experiment in a line: Anti-inflammatory activity in mouse RAW264.7 cells assessed as inhibition of LPS-induced CSF2 mRNA level at 2 to 10 uM after 6 hrs by qRT-PCR assay. In kind it is functional, cell-based. The gist of the method: as §1
In data set [10] the test system is RAW264.7. The experiment in a line: Anti-inflammatory activity in mouse RAW264.7 cells assessed as inhibition of LPS-induced TNF mRNA level at 2 to 10 uM after 6 hrs by qRT-PCR assay. The format is functional, cell-based. The gist of the method:
as §1

Data set [11] has as its system RAW264.7. Briefly: Anti-inflammatory activity in mouse RAW264.7 cells assessed as inhibition of LPS-induced IL-1beta mRNA level at 2 to 10 uM after 6 hrs by qRT-PCR assay. In kind it is functional, cell-based. The gist of the method:
as §1

Structures are written as SMILES. Calls of active or inactive are those of the source. No cut-off for these calls is given here.

In data set [1], `CC(C)=CCc1c(O)c(CC=C(C)C)c2c(c1O)C(=O)C[C@@H](c1ccc(O)cc1)O2` [LONCHOCARPOL A] came in with an inhibition at 20 µM of 67.2%. For the same compound, the Activity entry in data set [2] is recorded as “Toxic”.

Turning to `COc1ccc2cc3[n+](cc2c1OC)CCc1cc2c(cc1-3)OCO2` [BERBERINE], in data set [3], the IC50 was determined as 6.9 µM. In [1], this compound came in with an inhibition at 20 µM of 67%.

For the compound `COc1ccc(-c2coc3c(CC=C(C)C)c(OC)ccc3c2=O)cc1`, the inhibition result in [4] was “inactive”. Besides, the inhibition result in data set [5] and in [6] was “Active” in each case. The IC50 in data set [7] worked out at 6.2 µM. In data set [2], the Activity result is on record as “Non-Toxic”.

`CC(C)=CCc1c(O)ccc2c1OC[C@H]1c3ccc4c(c3O[C@@H]21)OC(C)(C)C=C4` [ERYBREADIN D]: the IC50 in data set [3] came to 7.8 µM. In [1], this compound returned an inhibition at 20 µM of 44%. Moreover, the result in data set [8] was Active.

As for `COc1ccc([C@@H](CO)C(=O)c2cc(CC=C(C)C)c(OC)cc2O)cc1`, the inhibition entry in [9] and in [11] was “Active” throughout. The inhibition result in [10] was “inactive”. Besides, in data set [7], the IC50 came out at 8.1 µM. In addition, in data set [2], the Activity result was “Non-Toxic”.

What is called inhibition is the share of the control response that was lost under treatment. What is called IC50 is the concentration that gives 50% inhibition.
